Measured values as given in ChEMBL document CHEMBL2429794, “Tuning the antibacterial activity of amphiphilic neamine derivatives and comparison to paromamine homologues” (J Med Chem, 2013).
Values after ≈ are worked out from the molar mass of the structure shown.

Experiments:
Acinetobacter lwoffii [1] = test: Antibacterial activity against Acinetobacter lwoffii ATCC 17925 after 24 hrs by geometric microdilution method; format: functional; conditions: ATCC 17925, 24 h
Escherichia coli [2] = test: Antibacterial activity against Escherichia coli L58058.1 expressing ANT2''-1A after 24 hrs by geometric microdilution method; format: functional; conditions: L58058.1, 24 h
Staphylococcus aureus [3] = test: Antibacterial activity against healthcare-acquired methicillin-resistant Staphylococcus aureus ATCC 33592 after 24 hrs by geometric microdilution method; format: functional; conditions: ATCC 33592, 24 h
Method in brief: (§1)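 Broth cultures were incubated in plates at 37 °C, and growth was read as absorbance at 650 nm after 1, 4, 7 and 24 h. Ampicillin (16 mg/L) was the positive control and DMSO the negative control. Each MIC (μg/mL) is the average of at least three determinations.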

Escherichia coli [4] = test: microbe, parasite or virus in culture; conditions: ATCC 25922, 24 h
Staphylococcus aureus [5] = test: microbe, parasite or virus in culture; conditions: ATCC 25923, 24 h
Staphylococcus aureus [6] = test: Antibacterial activity against 14- and 15-membered macrolide-resistant Staphylococcus aureus expressing MsrA efflux pump after 24 hrs by geometric microdilution method; format: functional; method in brief: as §1
Staphylococcus aureus [7] = test: Antibacterial activity against fluoroquinolone-resistant Staphylococcus aureus 1199B expressing NorA efflux pump after 24 hrs by geometric microdilution method; format: functional; method in brief: as §1
Acinetobacter lwoffii [8] = test: Antibacterial activity against Acinetobacter lwoffii AI.88-483 expressing APH3'-6A after 24 hrs by geometric microdilution method; format: functional; conditions: AI.88-483, 24 h
Pseudomonas aeruginosa [9] = test: Antibacterial activity against Pseudomonas aeruginosa F03 expressing AAC6'-2A after 24 hrs by geometric microdilution method; format: functional; conditions: F03, 24 h
Escherichia coli [10] = test: Antibacterial activity against Escherichia coli PAZ505H8101 expressing AAC6'-1B after 24 hrs by geometric microdilution method; format: functional; conditions: PAZ505H8101, 24 h
Staphylococcus aureus [11] = test: Antibacterial activity against Staphylococcus aureus expressing aminoglycoside-6'-N-acetyltransferase/2''-O-phosphoryltransferase after 24 hrs by geometric microdilution method; format: functional; method in brief: as §1
Staphylococcus aureus [12] = test: Antibacterial activity against Staphylococcus aureus expressing aminoglycoside-3'-O-phosphoryltransferase after 24 hrs by geometric microdilution method; format: functional; method in brief: as §1
Pseudomonas aeruginosa [13] = test: Antibacterial activity against Pseudomonas aeruginosa PA22 (PT629) expressing MexXY after 24 hrs by geometric microdilution method; format: functional
Pseudomonas aeruginosa [14] = test: Antibacterial activity against Pseudomonas aeruginosa ATCC 27853 after 24 hrs by geometric microdilution method; format: functional; conditions: ATCC 27853, 24 h
Staphylococcus aureus [15] = test: Antibacterial activity against vancomycin-resistant Staphylococcus aureus VRS2 after 24 hrs by geometric microdilution method; format: functional; conditions: VRS2, 24 h; method in brief: as §1
Klebsiella pneumoniae = test: Antibacterial activity against Klebsiella pneumoniae ATCC 700603 after 24 hrs by geometric microdilution method; format: functional; conditions: ATCC 700603, 24 h
Staphylococcus aureus [16] = test: Antibacterial activity against Staphylococcus aureus expressing aminoglycoside-[…] after 24 hrs by geometric microdilution method; format: functional; method in brief: as §1

## N[C@H]1[C@@H](O[C@H]2[C@H](O)[C@@H](OCc3cccc4ccccc34)[C@H](N)C[C@@H]2N)O[C@H](CO)[C@@H](OCc2cccc3ccccc23)[C@@H]1OCc1cccc2ccccc12
Acinetobacter lwoffii [1]
  MIC: 1 µg/mL (≈ 1.34 µM)
Escherichia coli [2]
  MIC: 16 µg/mL (≈ 21.5 µM)
Staphylococcus aureus [3]
  MIC: 32 µg/mL (≈ 43 µM)
Escherichia coli [4]
  MIC: 16 µg/mL (≈ 21.5 µM)
Staphylococcus aureus [5]
  MIC: 2 µg/mL (≈ 2.69 µM)
Staphylococcus aureus [6]
  MIC: 8 µg/mL (≈ 10.8 µM)
Staphylococcus aureus [7]
  MIC: 8 µg/mL (≈ 10.8 µM)
Acinetobacter lwoffii [8]
  MIC: 128 µg/mL (≈ 172 µM)
Pseudomonas aeruginosa [9]
  MIC: 32 µg/mL (≈ 43 µM)
Escherichia coli [10]
  MIC: 16 µg/mL (≈ 21.5 µM)
Staphylococcus aureus [11]
  MIC: 8 µg/mL (≈ 10.8 µM)
Staphylococcus aureus [12]
  MIC: 4 µg/mL (≈ 5.38 µM)
Pseudomonas aeruginosa [13]
  MIC: 32 µg/mL (≈ 43 µM)
Pseudomonas aeruginosa [14]
  MIC: 32 µg/mL (≈ 43 µM)
Staphylococcus aureus [15]
  MIC: 32 µg/mL (≈ 43 µM)
Klebsiella pneumoniae
  MIC: 128 µg/mL (≈ 172 µM)
Staphylococcus aureus [16]
  MIC: 16 µg/mL (≈ 21.5 µM)

## N[C@H]1[C@@H](O[C@H]2[C@H](O)[C@@H](OCc3cccc4ccccc34)[C@H](N)C[C@@H]2N)O[C@H](CO)[C@@H](O)[C@@H]1OCc1cccc2ccccc12
Acinetobacter lwoffii [1]
  MIC: 128 µg/mL (≈ 212 µM)
Escherichia coli [2]
  MIC: 128 µg/mL (≈ 212 µM)
Staphylococcus aureus [3]
  MIC: 32 µg/mL (≈ 53 µM)
Escherichia coli [4]
  MIC: 128 µg/mL (≈ 212 µM)
Staphylococcus aureus [5]
  MIC: 32 µg/mL (≈ 53 µM)
Staphylococcus aureus [6]
  MIC: 64 µg/mL (≈ 106 µM)
Staphylococcus aureus [7]
  MIC: 64 µg/mL (≈ 106 µM)
Acinetobacter lwoffii [8]
  MIC: > 128 µg/mL
Pseudomonas aeruginosa [9]
  MIC: 128 µg/mL (≈ 212 µM)
Escherichia coli [10]
  MIC: 64 µg/mL (≈ 106 µM)
Staphylococcus aureus [11]
  MIC: 64 µg/mL (≈ 106 µM)
Staphylococcus aureus [12]
  MIC: 32 µg/mL (≈ 53 µM)
Pseudomonas aeruginosa [13]
  MIC: > 128 µg/mL
Pseudomonas aeruginosa [14]
  MIC: 64 µg/mL (≈ 106 µM)
Klebsiella pneumoniae
  MIC: 128 µg/mL (≈ 212 µM)
Staphylococcus aureus [16]
  MIC: 32 µg/mL (≈ 53 µM)

## NC[C@H]1O[C@H](O[C@H]2[C@H](O)[C@@H](OCc3cccc4ccccc34)[C@H](N)C[C@@H]2N)[C@H](N)[C@@H](OCc2cccc3ccccc23)[C@@H]1O
Acinetobacter lwoffii [1]
  MIC: 16 µg/mL (≈ 26.5 µM)
Escherichia coli [2]
  MIC: 32 µg/mL (≈ 53.1 µM)
Staphylococcus aureus [3]
  MIC: 8 µg/mL (≈ 13.3 µM)
Escherichia coli [4]
  MIC: 32 µg/mL (≈ 53.1 µM)
Staphylococcus aureus [5]
  MIC: 8 µg/mL (≈ 13.3 µM)
Staphylococcus aureus [6]
  MIC: 16 µg/mL (≈ 26.5 µM)
Staphylococcus aureus [7]
  MIC: 16 µg/mL (≈ 26.5 µM)
Acinetobacter lwoffii [8]
  MIC: > 128 µg/mL
Pseudomonas aeruginosa [9]
  MIC: 64 µg/mL (≈ 106 µM)
Escherichia coli [10]
  MIC: 16 µg/mL (≈ 26.5 µM)
Staphylococcus aureus [11]
  MIC: 32 µg/mL (≈ 53.1 µM)
Staphylococcus aureus [12]
  MIC: 8 µg/mL (≈ 13.3 µM)
Pseudomonas aeruginosa [13]
  MIC: > 128 µg/mL
Pseudomonas aeruginosa [14]
  MIC: 32 µg/mL (≈ 53.1 µM)
Staphylococcus aureus [15]
  MIC: 8 µg/mL (≈ 13.3 µM)
Klebsiella pneumoniae
  MIC: > 128 µg/mL
Staphylococcus aureus [16]
  MIC: 16 µg/mL (≈ 26.5 µM)

## NC[C@H]1O[C@H](O[C@H]2[C@H](O)[C@@H](OCc3ccc4ccccc4c3)[C@H](N)C[C@@H]2N)[C@H](N)[C@@H](OCc2ccc3ccccc3c2)[C@@H]1O
Acinetobacter lwoffii [1]
  MIC: 64 µg/mL (≈ 106 µM)
Escherichia coli [2]
  MIC: 64 µg/mL (≈ 106 µM)
Staphylococcus aureus [3]
  MIC: 16 µg/mL (≈ 26.5 µM)
Escherichia coli [4]
  MIC: 64 µg/mL (≈ 106 µM)
Staphylococcus aureus [5]
  MIC: 8 µg/mL (≈ 13.3 µM)
Staphylococcus aureus [6]
  MIC: 8 µg/mL (≈ 13.3 µM)
Staphylococcus aureus [7]
  MIC: 8 µg/mL (≈ 13.3 µM)
Acinetobacter lwoffii [8]
  MIC: > 128 µg/mL
Pseudomonas aeruginosa [9]
  MIC: 128 µg/mL (≈ 212 µM)
Escherichia coli [10]
  MIC: 64 µg/mL (≈ 106 µM)
Staphylococcus aureus [11]
  MIC: 8 µg/mL (≈ 13.3 µM)
Staphylococcus aureus [12]
  MIC: 4 µg/mL (≈ 6.64 µM)
Pseudomonas aeruginosa [13]
  MIC: > 128 µg/mL
Pseudomonas aeruginosa [14]
  MIC: 128 µg/mL (≈ 212 µM)
Staphylococcus aureus [15]
  MIC: 16 µg/mL (≈ 26.5 µM)
Klebsiella pneumoniae
  MIC: ≥ 128 µg/mL
Staphylococcus aureus [16]
  MIC: 8 µg/mL (≈ 13.3 µM)

## NC[C@H]1O[C@H](O[C@H]2[C@H](O)[C@@H](OCc3ccccc3)[C@H](N)C[C@@H]2N)[C@H](N)[C@@H](OCc2ccccc2)[C@@H]1O
Staphylococcus aureus [5]
  MIC: > 128 µg/mL
Staphylococcus aureus [7]
  MIC: > 128 µg/mL
Staphylococcus aureus [11]
  MIC: > 128 µg/mL
Staphylococcus aureus [12]
  MIC: > 128 µg/mL
Staphylococcus aureus [16]
  MIC: > 128 µg/mL

## CCCCCCCCCCCCCCCCCCO[C@@H]1[C@@H](N)[C@@H](O[C@H]2[C@H](O)[C@@H](O)[C@H](N)C[C@@H]2N)O[C@H](CN)[C@H]1O
Staphylococcus aureus [5]
  MIC: > 128 µg/mL
Staphylococcus aureus [7]
  MIC: > 128 µg/mL
Staphylococcus aureus [11]
  MIC: > 128 µg/mL
Staphylococcus aureus [12]
  MIC: > 128 µg/mL
Staphylococcus aureus [16]
  MIC: > 128 µg/mL

## NC[C@H]1O[C@H](O[C@H]2[C@H](O)[C@@H](OCCCCc3ccc4ccccc4c3)[C@H](N)C[C@@H]2N)[C@H](N)[C@@H](OCCCCc2ccc3ccccc3c2)[C@@H]1OCCCCc1ccc2ccccc2c1
Escherichia coli [2]
  MIC: > 128 µg/mL
Staphylococcus aureus [3]
  MIC: > 128 µg/mL
Escherichia coli [4]
  MIC: 128 µg/mL (≈ 147 µM)
Staphylococcus aureus [5]
  MIC: > 128 µg/mL
Staphylococcus aureus [6]
  MIC: 128 µg/mL (≈ 147 µM)
Staphylococcus aureus [7]
  MIC: > 128 µg/mL
Pseudomonas aeruginosa [9]
  MIC: 128 µg/mL (≈ 147 µM)
Escherichia coli [10]
  MIC: 128 µg/mL (≈ 147 µM)
Staphylococcus aureus [11]
  MIC: 128 µg/mL (≈ 147 µM)
Staphylococcus aureus [12]
  MIC: 128 µg/mL (≈ 147 µM)
Pseudomonas aeruginosa [13]
  MIC: 128 µg/mL (≈ 147 µM)
Pseudomonas aeruginosa [14]
  MIC: 128 µg/mL (≈ 147 µM)
Staphylococcus aureus [15]
  MIC: > 128 µg/mL
Staphylococcus aureus [16]
  MIC: 128 µg/mL (≈ 147 µM)

## NC[C@H]1O[C@H](O[C@H]2[C@H](O)[C@@H](OCc3ccc4ccccc4n3)[C@H](N)C[C@@H]2N)[C@H](N)[C@@H](OCc2ccc3ccccc3n2)[C@@H]1OCc1ccc2ccccc2n1
Acinetobacter lwoffii [1]
  MIC: 128 µg/mL (≈ 172 µM)
Escherichia coli [2]
  MIC: > 128 µg/mL
Staphylococcus aureus [3]
  MIC: 64 µg/mL (≈ 85.8 µM)
Escherichia coli [4]
  MIC: > 128 µg/mL
Staphylococcus aureus [5]
  MIC: 128 µg/mL (≈ 172 µM)
Staphylococcus aureus [7]
  MIC: > 128 µg/mL
Acinetobacter lwoffii [8]
  MIC: > 128 µg/mL
Pseudomonas aeruginosa [9]
  MIC: > 128 µg/mL
Escherichia coli [10]
  MIC: > 128 µg/mL
Staphylococcus aureus [11]
  MIC: 128 µg/mL (≈ 172 µM)
Staphylococcus aureus [12]
  MIC: 64 µg/mL (≈ 85.8 µM)
Pseudomonas aeruginosa [13]
  MIC: > 128 µg/mL
Pseudomonas aeruginosa [14]
  MIC: > 128 µg/mL
Staphylococcus aureus [15]
  MIC: 64 µg/mL (≈ 85.8 µM)
Klebsiella pneumoniae
  MIC: > 128 µg/mL
Staphylococcus aureus [16]
  MIC: > 128 µg/mL

## CCCCO[C@@H]1[C@@H](N)[C@@H](O[C@H]2[C@H](O)[C@@H](OCCCC)[C@H](N)C[C@@H]2N)O[C@H](CN)[C@H]1O
Acinetobacter lwoffii [1]
  MIC: 64 µg/mL (≈ 147 µM)
Escherichia coli [2]
  MIC: > 128 µg/mL
Staphylococcus aureus [3]
  MIC: > 128 µg/mL
Escherichia coli [4]
  MIC: > 128 µg/mL
Staphylococcus aureus [5]
  MIC: > 128 µg/mL
Staphylococcus aureus [7]
  MIC: > 128 µg/mL
Acinetobacter lwoffii [8]
  MIC: > 128 µg/mL
Pseudomonas aeruginosa [9]
  MIC: > 128 µg/mL
Escherichia coli [10]
  MIC: > 128 µg/mL
Staphylococcus aureus [11]
  MIC: 128 µg/mL (≈ 295 µM)
Staphylococcus aureus [12]
  MIC: > 128 µg/mL
Pseudomonas aeruginosa [13]
  MIC: > 128 µg/mL
Pseudomonas aeruginosa [14]
  MIC: > 128 µg/mL
Staphylococcus aureus [15]
  MIC: > 128 µg/mL
Klebsiella pneumoniae
  MIC: > 128 µg/mL
Staphylococcus aureus [16]
  MIC: > 128 µg/mL
